The source of these data is ChEMBL document CHEMBL1138040, “Activation of murine RNase L by isopolar 2'-phosphonate analogues of 2',5' oligoadenylates” (J Med Chem, 2006).

The target of series [1] is T1, 2-5A-dependent ribonuclease (Mus musculus) (UniProt Q05921).
T1 sequence (whole entry): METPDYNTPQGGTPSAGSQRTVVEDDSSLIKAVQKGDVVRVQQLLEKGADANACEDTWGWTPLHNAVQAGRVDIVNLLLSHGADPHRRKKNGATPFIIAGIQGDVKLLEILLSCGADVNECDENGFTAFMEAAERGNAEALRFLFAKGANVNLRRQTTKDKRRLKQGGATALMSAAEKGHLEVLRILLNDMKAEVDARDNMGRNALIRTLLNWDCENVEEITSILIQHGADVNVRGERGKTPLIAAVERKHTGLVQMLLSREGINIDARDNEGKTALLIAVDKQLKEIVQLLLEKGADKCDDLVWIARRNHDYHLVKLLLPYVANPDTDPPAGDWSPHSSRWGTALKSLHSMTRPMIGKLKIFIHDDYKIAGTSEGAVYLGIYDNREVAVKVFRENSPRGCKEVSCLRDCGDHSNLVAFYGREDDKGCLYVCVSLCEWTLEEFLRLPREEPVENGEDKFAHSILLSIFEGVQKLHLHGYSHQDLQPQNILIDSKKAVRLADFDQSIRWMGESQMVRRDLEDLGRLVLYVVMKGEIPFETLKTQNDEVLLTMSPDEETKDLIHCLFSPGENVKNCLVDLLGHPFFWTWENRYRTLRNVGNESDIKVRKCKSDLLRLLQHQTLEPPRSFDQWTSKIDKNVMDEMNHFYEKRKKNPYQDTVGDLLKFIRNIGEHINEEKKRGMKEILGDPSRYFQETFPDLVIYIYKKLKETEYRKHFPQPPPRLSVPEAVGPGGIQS
Nature of the series: Displacement of pA4[32P]pCp from mouse spleen RNase L at 1 uM. The class given is tissue-based. The gist of the method:
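Competitive radiobinding using 20 µL male BALB/c mouse spleen 126 000g supernatant; oligoadenylate at 1 µM final with about 0.4 nM pA4-[32P]pCp in 25 µL. Held 60 min at 4 °C, filtered through nitrocellulose, washed with Tris pH 7.6/KCl/MgCl2/glycerol, bound radioactivity counted by scintillation. Triplicates; percent binding relative to natural pA4.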

Series [2] can be described thus: Half life in mouse spleen at 4 degreeC. The class given is ADME. A digest of the protocol:
(§1)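 Oligoadenylate (2.5 nmol) mixed with 9 µL soluble mouse spleen 126 000g supernatant, kept at 4 °C. Sampled periodically: diluted with aqueous 0.1% TFA, spun 14 000g 10 min, run on C18 RP-HPLC (acetonitrile gradient in 0.1% TFA, 260 nm). Intact and degradation peaks integrated to follow degradation over time.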

Series [3] deals with T2, 2-5A-dependent ribonuclease (Mus musculus, UniProt Q05921).
T2 sequence (Q05921 whole entry): T1 sequence (whole entry)
Briefly: Binding to mouse RNase L assessed as displacement of pA4-[32P]pCp.

The species entered for a further series is Mus musculus. Briefly: Stability in mouse spleen assessed as ability to resist degradation by nuclease. The class given is ADME. A digest of the protocol: as §1

Structures are written as SMILES.

The term half-life denotes the time needed for the level to fall by half in the phase considered. Broadly, the EC50 is the concentration needed to bring the measured effect to its halfway point.

In turn, `Nc1ncnc2c1ncn2[C@@H]1O[C@H](COP(=O)(O)O[C@@H]2[C@H](O)[C@@H](COP(=O)(O)O)O[C@H]2n2cnc3c(N)ncnc32)[C@H](O)[C@H]1OP(=O)(O)OC[C@H]1O[C@@H](n2cnc3c(N)ncnc32)[C@H](OP(=O)(O)O)[C@@H]1O` registered an Activity in series [1] of 41%.

Regarding `Nc1ncnc2c1ncn2[C@@H]1O[C@H](COP(=O)(O)O[C@@H]2[C@H](O)[C@@H](COP(=O)(O)O[C@H]3[C@H](O)[C@@H](COP(=O)(O)O[C@H]4[C@H](O)[C@@H](COP(=O)(O)O)O[C@H]4n4cnc5c(N)ncnc54)O[C@H]3n3cnc4c(N)ncnc43)O[C@H]2n2cnc3c(N)ncnc32)[C@@H](O)[C@H]1OP(=O)(O)O`, the Activity in series [1] worked out at 24%.

Turning to `Nc1ncnc2c1ncn2[C@@H]1O[C@H](COP(=O)(O)O)[C@H](O)[C@H]1OP(=O)(O)OC[C@H]1O[C@@H](n2cnc3c(N)ncnc32)[C@H](OP(=O)(O)OC[C@H]2O[C@@H](n3cnc4c(N)ncnc43)[C@H](OP(=O)(O)OC[C@H]3O[C@@H](n4cnc5c(N)ncnc54)[C@H](OP(=O)(O)O)[C@@H]3O)[C@@H]2O)[C@@H]1O`, in series [1], the Activity amounted to 86%.

On to `Nc1ncnc2c1ncn2[C@@H]1O[C@H](COP(=O)(O)O[C@@H]2[C@H](O)[C@@H](COP(=O)(O)O[C@@H]3[C@H](O)[C@@H](COP(=O)(O)O[C@@H]4[C@H](O)[C@@H](COP(=O)(O)O)O[C@H]4n4cnc5c(N)ncnc54)O[C@H]3n3cnc4c(N)ncnc43)O[C@H]2n2cnc3c(N)ncnc32)[C@@H](O)[C@H]1OP(=O)(O)O`, for which the Activity in series [1] stood at 100%. In series [2], this compound had a half-life of 10 h. The EC50 in series [3] came to 0.9 nM.

Regarding `Nc1ncnc2c1ncn2[C@@H]1O[C@H](COP(=O)(O)O)[C@H](O)[C@H]1OP(=O)(O)OC[C@H]1O[C@@H](n2cnc3c(N)ncnc32)[C@H](OP(=O)(O)OC[C@H]2O[C@@H](n3cnc4c(N)ncnc43)[C@H](OP(=O)(O)OC[C@H]3O[C@@H](n4cnc5c(N)ncnc54)[C@H](OP(=O)(O)O)[C@@H]3O)[C@@H]2O)[C@H]1O`, the Activity in series [1] was found to be 51%.

As to `Nc1ncnc2c1ncn2[C@@H]1O[C@H](COP(=O)(O)O)[C@H](O)[C@H]1OP(=O)(O)OC[C@H]1O[C@@H](n2cnc3c(N)ncnc32)[C@H](OP(=O)(O)OC[C@H]2O[C@@H](n3cnc4c(N)ncnc43)[C@H](OP(=O)(O)OC[C@H]3O[C@@H](n4cnc5c(N)ncnc54)[C@H](OP(=O)(O)O)[C@@H]3O)[C@H]2O)[C@@H]1O`, the Activity in series [1] came to 93%. The Stability entry in the series filed under Mus musculus is listed as “Stable”. Besides, the EC50 in series [3] came out at 323 nM.

As for `Nc1ncnc2c1ncn2[C@@H]1O[C@H](COP(=O)(O)O[C@H]2[C@H](O)[C@@H](COP(=O)(O)O[C@H]3[C@H](O)[C@@H](COP(=O)(O)O)O[C@H]3n3cnc4c(N)ncnc43)O[C@H]2n2cnc3c(N)ncnc32)[C@@H](O)[C@H]1OP(=O)(O)O`, the Activity in series [1] worked out at 0%.

As for `Nc1ncnc2c1ncn2[C@@H]1O[C@H](COP(=O)(O)O[C@@H]2[C@H](O)[C@@H](COP(=O)(O)O[C@H]3[C@H](O)[C@@H](COP(=O)(O)O)O[C@H]3n3cnc4c(N)ncnc43)O[C@H]2n2cnc3c(N)ncnc32)[C@@H](O)[C@H]1OP(=O)(O)O`, the Activity in series [1] was determined as 49%.

In turn, `Nc1ncnc2c1ncn2[C@@H]1O[C@H](COP(=O)(O)O[C@@H]2[C@H](O)[C@@H](COP(=O)(O)O[C@@H]3[C@H](O)[C@@H](COP(=O)(O)O)O[C@H]3n3cnc4c(N)ncnc43)O[C@H]2n2cnc3c(N)ncnc32)[C@@H](O)[C@H]1OP(=O)(O)O` returned an Activity in series [1] of 39%.

Compound `Nc1ncnc2c1ncn2[C@@H]1O[C@H](COP(=O)(O)O)[C@H](O)[C@H]1OP(=O)(O)OC[C@H]1O[C@@H](n2cnc3c(N)ncnc32)[C@H](OP(=O)(O)OC[C@H]2O[C@@H](n3cnc4c(N)ncnc43)[C@H](OP(=O)(O)O)[C@@H]2O)[C@@H]1O` came in with an Activity in series [1] of 64%.

Compound `Nc1ncnc2c1ncn2[C@@H]1O[C@H](COP(=O)(O)O[C@H]2[C@H](O)[C@@H](COP(=O)(O)O[C@H]3[C@H](O)[C@@H](COP(=O)(O)O[C@H]4[C@H](O)[C@@H](COP(=O)(O)O)O[C@H]4n4cnc5c(N)ncnc54)O[C@H]3n3cnc4c(N)ncnc43)O[C@H]2n2cnc3c(N)ncnc32)[C@@H](O)[C@H]1OP(=O)(O)O` returned an Activity in series [1] of 0%.

Consider `Nc1ncnc2c1ncn2[C@@H]1O[C@H](COP(=O)(O)O[C@H]2[C@H](O)[C@@H](COP(=O)(O)O[C@@H]3[C@H](O)[C@@H](COP(=O)(O)O[C@H]4[C@H](O)[C@@H](COP(=O)(O)O)O[C@H]4n4cnc5c(N)ncnc54)O[C@H]3n3cnc4c(N)ncnc43)O[C@H]2n2cnc3c(N)ncnc32)[C@@H](O)[C@H]1OP(=O)(O)O`, for which the Activity in series [1] is 51%.

For the compound `Nc1ncnc2c1ncn2[C@@H]1O[C@H](COP(=O)(O)O[C@@H]2[C@H](O)[C@@H](COP(=O)(O)O[C@H]3[C@H](O)[C@@H](COP(=O)(O)O[C@@H]4[C@H](O)[C@@H](COP(=O)(O)O)O[C@H]4n4cnc5c(N)ncnc54)O[C@H]3n3cnc4c(N)ncnc43)O[C@H]2n2cnc3c(N)ncnc32)[C@@H](O)[C@H]1OP(=O)(O)O`, the Activity in series [1] amounted to 37%.

Consider `Nc1ncnc2c1ncn2[C@@H]1O[C@H](COP(=O)(O)O[C@H]2[C@H](O)[C@@H](COP(=O)(O)O[C@H]3[C@H](O)[C@@H](COP(=O)(O)O[C@@H]4[C@H](O)[C@@H](COP(=O)(O)O)O[C@H]4n4cnc5c(N)ncnc54)O[C@H]3n3cnc4c(N)ncnc43)O[C@H]2n2cnc3c(N)ncnc32)[C@@H](O)[C@H]1OP(=O)(O)O`, for which, in series [1], the Activity came out at 33%.

In turn, `Nc1ncnc2c1ncn2[C@@H]1O[C@H](COP(=O)(O)O[C@H]2[C@H](O)[C@@H](COP(=O)(O)O[C@@H]3[C@H](O)[C@@H](COP(=O)(O)O)O[C@H]3n3cnc4c(N)ncnc43)O[C@H]2n2cnc3c(N)ncnc32)[C@@H](O)[C@H]1OP(=O)(O)O` showed an Activity in series [1] of 33%.

Consider `Nc1ncnc2c1ncn2[C@@H]1O[C@H](COP(=O)(O)O[C@@H]2[C@H](O)[C@@H](COP(=O)(O)O[C@@H]3[C@H](O)[C@@H](COP(=O)(O)O[C@H]4[C@H](O)[C@@H](COP(=O)(O)O)O[C@H]4n4cnc5c(N)ncnc54)O[C@H]3n3cnc4c(N)ncnc43)O[C@H]2n2cnc3c(N)ncnc32)[C@@H](O)[C@H]1OP(=O)(O)O`, for which, in series [1], the Activity was 40%.

In series [1], `Nc1ncnc2c1ncn2[C@@H]1O[C@H](COP(=O)(O)O[C@@H]2[C@H](O)[C@@H](COP(=O)(O)O)O[C@H]2n2cnc3c(N)ncnc32)[C@H](O)[C@H]1OP(=O)(O)OC[C@H]1O[C@@H](n2cnc3c(N)ncnc32)[C@H](OP(=O)(O)OC[C@H]2O[C@@H](n3cnc4c(N)ncnc43)[C@H](OP(=O)(O)O)[C@@H]2O)[C@@H]1O` returned an Activity of 67%.

Compound `Nc1ncnc2c1ncn2[C@@H]1O[C@H](COP(=O)(O)O[C@@H]2[C@@H](O)[C@@H](COP(=O)(O)O[C@@H]3[C@H](O)[C@@H](COP(=O)(O)O)O[C@H]3n3cnc4c(N)ncnc43)O[C@H]2n2cnc3c(N)ncnc32)[C@H](O)[C@H]1OP(=O)(O)OC[C@H]1O[C@@H](n2cnc3c(N)ncnc32)[C@H](OP(=O)(O)O)[C@@H]1O` gave an Activity in series [1] of 88%. In addition, the EC50 in series [3] worked out at 393 nM.

In the case of `Nc1ncnc2c1ncn2[C@@H]1O[C@H](COP(=O)(O)O)[C@H](O)[C@H]1OP(=O)(O)OC[C@H]1O[C@@H](n2cnc3c(N)ncnc32)[C@H](OP(=O)(O)OC[C@H]2O[C@@H](n3cnc4c(N)ncnc43)[C@H](OP(=O)(O)OC[C@H]3O[C@@H](n4cnc5c(N)ncnc54)[C@H](OP(=O)(O)O)[C@@H]3O)[C@H]2O)[C@H]1O`, the Activity in series [1] worked out at 43%.

Turning to `Nc1ncnc2c1ncn2[C@@H]1O[C@H](COP(=O)(O)O)[C@H](O)[C@H]1OP(=O)(O)OC[C@H]1O[C@@H](n2cnc3c(N)ncnc32)[C@H](OP(=O)(O)OC[C@H]2O[C@@H](n3cnc4c(N)ncnc43)[C@H](OP(=O)(O)O)[C@@H]2O)[C@H]1O`, the Activity in series [1] turned out to be 45%.
